Laboratory results: ChEMBL document CHEMBL1806357, “A regioselective synthesis of some new pyrazol-1'-ylpyrazolo[1,5-a]pyrimidines in aqueous medium and their evaluation as antimicrobial agents” (2011)
Converted amounts (≈) assume the structure as drawn.

How the values were obtained:
[1] = tested on: Bacillus cereus; test: Antibacterial activity against Bacillus cereus ATCC 11778 after 24 hrs by broth microdilution method; assay type: functional
[2] = tested on: Staphylococcus aureus; test: Antibacterial activity against Staphylococcus aureus ATCC 9144 at 4 ug/ml after 24 hrs by agar-well diffusion technique; assay type: functional, organism-based
Procedure, shortened: (§1)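 Agar-well diffusion. Bacteria were kept at 5–8 °C on Brain Heart Infusion agar. Inocula came from 24 h cultures adjusted to 0.5 McFarland (1 × 10^6 CFU/ml). 100 µl was seeded into 20 ml molten Mueller Hinton agar. 6 mm wells received 100 µl of sample, with gentamicin standard at 4 µg/ml and DMSO as negative control. Plates ran 24 h at 37 ± 1 °C; inhibition zone diameter in mm.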

[3] = tested on: Staphylococcus aureus; test: Antibacterial activity against Staphylococcus aureus ATCC 9144 after 24 hrs by broth microdilution method; assay type: functional
[4] = tested on: Pseudomonas aeruginosa; test: Antibacterial activity against Pseudomonas aeruginosa ATCC 25668 after 24 hrs by broth microdilution method; assay type: functional
[5] = tested on: Pseudomonas aeruginosa; test: Antibacterial activity against Pseudomonas aeruginosa ATCC 25668 at 4 ug/ml after 24 hrs by agar-well diffusion technique; assay type: functional, organism-based; procedure, shortened: as §1
[6] = tested on: Bacillus cereus; test: Antibacterial activity against Bacillus cereus ATCC 11778 at 4 ug/ml after 24 hrs by agar-well diffusion technique; assay type: functional, organism-based; procedure, shortened: as §1
[7] = tested on: Escherichia coli; test: Antibacterial activity against Escherichia coli ATCC 8739 at 4 ug/ml after 24 hrs by agar-well diffusion technique; assay type: functional, organism-based; procedure, shortened: as §1
[8] = tested on: Escherichia coli; test: Antibacterial activity against Escherichia coli ATCC 8739 after 24 hrs by broth microdilution method; assay type: functional
[9] = tested on: Bacillus cereus; test: Antibacterial activity against Bacillus cereus ATCC 11778 at 2 mg/ml after 24 hrs by agar-well diffusion technique; assay type: functional; settings: ATCC 11778, 24 h, read-out: DIZ
Procedure, shortened: (§2)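 Agar-well diffusion used MHA seeded with 24 h cultures at 0.5 McFarland (1 × 10^6 CFU/ml). 100 µl of compound (2 mg/ml in DMSO, filter-sterilized) went into each 6 mm well. Plates were incubated upright at 37 ± 1 °C for 24 h, and the inhibition zone diameter was measured in mm. DMSO was the negative control. Values are the mean of three replicates.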

[10] = tested on: Escherichia coli; test: Antibacterial activity against Escherichia coli ATCC 8739 at 2 mg/ml after 24 hrs by agar-well diffusion technique; assay type: functional; settings: ATCC 8739, 24 h, read-out: DIZ; procedure, shortened: as §2
[11] = tested on: Staphylococcus aureus; test: Antibacterial activity against Staphylococcus aureus ATCC 9144 at 2 mg/ml after 24 hrs by agar-well diffusion technique; assay type: functional; settings: ATCC 9144, 24 h, read-out: DIZ; procedure, shortened: as §2
[12] = tested on: Pseudomonas aeruginosa; test: Antibacterial activity against Pseudomonas aeruginosa ATCC 25668 at 2 mg/ml after 24 hrs by agar-well diffusion technique; assay type: functional; settings: ATCC 25668, 24 h, read-out: DIZ; procedure, shortened: as §2
[13] = tested on: Helminthosporium; test: Antifungal activity against Helminthosporium sp. at 200 ug/ml after 7 days by poisoned food technique relative to control; assay type: functional
Procedure, shortened: (§3)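 Poisoned food technique with soil-isolated fungi on PDA. Compound from a 1 mg/ml DMSO stock was added to molten agar at 40 ± 2 °C to give 10, 50, 100 or 200 µg/ml. A 6 mm mycelial disc from a 6-day culture was placed centrally, and plates were held at 28 ± 1 °C. Radial growth was measured after 7 days, and % inhibition was calculated against PDA/DMSO control, in triplicate.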

[14] = tested on: Aspergillus terreus; test: Antifungal activity against Aspergillus terreus at 100 ug/ml after 7 days by poisoned food technique relative to control; assay type: functional; procedure, shortened: as §3
[15] = tested on: Fusarium oxysporum; test: Antifungal activity against Fusarium oxysporum at 100 ug/ml after 7 days by poisoned food technique relative to control; assay type: functional; procedure, shortened: as §3
[16] = tested on: Aspergillus terreus; test: Antifungal activity against Aspergillus terreus at 50 ug/ml after 7 days by poisoned food technique relative to control; assay type: functional; procedure, shortened: as §3
[17] = tested on: Helminthosporium; test: Antifungal activity against Helminthosporium sp. at 100 ug/ml after 7 days by poisoned food technique relative to control; assay type: functional; procedure, shortened: as §3
[18] = tested on: Fusarium oxysporum; test: Antifungal activity against Fusarium oxysporum at 10 ug/ml after 7 days by poisoned food technique relative to control; assay type: functional; procedure, shortened: as §3
[19] = tested on: Alternaria alternata; test: Antifungal activity against Alternaria alternata at 100 ug/ml after 7 days by poisoned food technique relative to control; assay type: functional; procedure, shortened: as §3
[20] = tested on: Fusarium oxysporum; test: Antifungal activity against Fusarium oxysporum at 200 ug/ml after 7 days by poisoned food technique relative to control; assay type: functional; procedure, shortened: as §3
[21] = tested on: Helminthosporium; test: Antifungal activity against Helminthosporium sp. at 10 ug/ml after 7 days by poisoned food technique relative to control; assay type: functional; procedure, shortened: as §3
[22] = tested on: Aspergillus terreus; test: Antifungal activity against Aspergillus terreus at 200 ug/ml after 7 days by poisoned food technique relative to control; assay type: functional; procedure, shortened: as §3
[23] = tested on: Alternaria alternata; test: Antifungal activity against Alternaria alternata at 50 ug/ml after 7 days by poisoned food technique relative to control; assay type: functional; procedure, shortened: as §3
[24] = tested on: Alternaria alternata; test: Antifungal activity against Alternaria alternata at 10 ug/ml after 7 days by poisoned food technique relative to control; assay type: functional; procedure, shortened: as §3
[25] = tested on: Helminthosporium; test: Antifungal activity against Helminthosporium sp. at 50 ug/ml after 7 days by poisoned food technique relative to control; assay type: functional; procedure, shortened: as §3
[26] = tested on: Alternaria alternata; test: Antifungal activity against Alternaria alternata at 200 ug/ml after 7 days by poisoned food technique relative to control; assay type: functional; procedure, shortened: as §3
[27] = tested on: Fusarium oxysporum; test: Antifungal activity against Fusarium oxysporum at 50 ug/ml after 7 days by poisoned food technique relative to control; assay type: functional; procedure, shortened: as §3
[28] = tested on: Aspergillus terreus; test: Antifungal activity against Aspergillus terreus at 10 ug/ml after 7 days by poisoned food technique relative to control; assay type: functional; procedure, shortened: as §3
[29] = tested on: Staphylococcus aureus; test: Antibacterial activity against Staphylococcus aureus ATCC 9144 at 1 mg/ml after 24 hrs by agar-well diffusion technique; assay type: functional; settings: ATCC 9144, 24 h, read-out: DIZ
[30] = tested on: Escherichia coli; test: Antibacterial activity against Escherichia coli ATCC 8739 at 1 mg/ml after 24 hrs by agar-well diffusion technique; assay type: functional; settings: ATCC 8739, 24 h, read-out: DIZ
[31] = tested on: Pseudomonas aeruginosa; test: Antibacterial activity against Pseudomonas aeruginosa ATCC 25668 at 1 mg/ml after 24 hrs by agar-well diffusion technique; assay type: functional; settings: ATCC 25668, 24 h, read-out: DIZ
[32] = tested on: Bacillus cereus; test: Antibacterial activity against Bacillus cereus ATCC 11778 at 1 mg/ml after 24 hrs by agar-well diffusion technique; assay type: functional; settings: ATCC 11778, 24 h, read-out: DIZ

Row | Compound | MIC ([1]; ATCC 11778, 24 h) | MIC ([3]; ATCC 9144, 24 h) | MIC ([4]; ATCC 25668, 24 h) | zone of inhibition at 2000 µg/mL [9] | MIC ([8]; ATCC 8739, 24 h) | zone of inhibition at 2000 µg/mL [10] | zone of inhibition at 2000 µg/mL [11] | zone of inhibition at 2000 µg/mL [12] | Activity [13] | Activity [14] | Activity [15] | Activity [16] | Activity [17] | Activity [18] | Activity [19] | Activity [20] | Activity [21] | Activity [22] | Activity [23] | Activity [24] | also measured
1 | GENTAMICIN | – | – | – | – | – | – | – | – | – | – | – | – | – | – | – | – | – | – | – | – | MIC [1]: 4 µg/mL; inhibition zone (IZ) [2]: 14 mm; MIC [3]: 2 µg/mL; MIC [4]: 2 µg/mL; inhibition zone (IZ) [5]: 12 mm; inhibition zone (IZ) [6]: 14 mm; inhibition zone (IZ) [7]: 24 mm; MIC [8]: 4 µg/mL
2 | Cc1cc(-c2ccc(Br)cc2)n2nc(-n3nc(C)cc3-c3ccc(Br)cc3)cc2n1 | > 100 µg/mL | > 100 µg/mL | > 100 µg/mL | 8 mm | > 100 µg/mL | 8 mm | 8 mm | 8 mm | – | – | – | – | – | – | – | – | – | – | – | – | –
3 | Cc1nn(-c2cc3nc(C)c4c(n3n2)CCC4)c2c1CCC2 | 400 µg/mL (≈ 1360 µM) | 400 µg/mL (≈ 1360 µM) | > 400 µg/mL | 7 mm | > 400 µg/mL | 7 mm | 7 mm | 7 mm | – | – | – | – | – | – | – | – | – | – | – | – | –
4 | COc1ccc(-c2cc(C)nn2-c2cc3nc(C)cc(-c4ccc(OC)cc4)n3n2)cc1 | > 100 µg/mL | > 100 µg/mL | > 100 µg/mL | 8 mm | > 100 µg/mL | 8 mm | 8 mm | 8 mm | 62.2% | 7.5% | 26.2% | 6.25% | 27.7% | 6.55% | 11.1% | 20% | 0% | 11.3% | 0% | 0% | Activity [25]: 0%; Activity [26]: 11.1%; Activity [27]: 3.27%; Activity [28]: 2.5%
5 | Cc1cc(-c2cccs2)n2nc(-n3nc(C)cc3-c3cccs3)cc2n1 | > 200 µg/mL | 200 µg/mL (≈ 530 µM) | 200 µg/mL (≈ 530 µM) | 8 mm | 200 µg/mL (≈ 530 µM) | 8 mm | 8 mm | 8 mm | – | – | – | – | – | – | – | – | – | – | – | – | –
6 | Cc1ccc(-c2cc(C)nn2-c2cc3nc(C)cc(-c4ccc(C)cc4)n3n2)cc1 | 100 µg/mL (≈ 254 µM) | 100 µg/mL (≈ 254 µM) | 100 µg/mL (≈ 254 µM) | 8.5 mm | 50 µg/mL (≈ 127 µM) | 10.5 mm | 8 mm | 8 mm | – | – | – | – | – | – | – | – | – | – | – | – | –
7 | CC(=O)NC[C@H]1CN(c2ccc(N3CCOCC3)c(F)c2)C(=O)O1 [LINEZOLID] | > 100 µg/mL | – | > 100 µg/mL | – | > 100 µg/mL | – | – | – | – | – | – | – | – | – | – | – | – | – | – | – | zone of inhibition at 1000 µg/mL [29]: 18 mm; zone of inhibition at 1000 µg/mL [30]: 12 mm; zone of inhibition at 1000 µg/mL [31]: 8.5 mm; zone of inhibition at 1000 µg/mL [32]: 10 mm
8 | Cc1cc(-c2ccccc2)n2nc(-n3nc(C)cc3-c3ccccc3)cc2n1 | 200 µg/mL (≈ 547 µM) | 200 µg/mL (≈ 547 µM) | > 200 µg/mL | 8 mm | 200 µg/mL (≈ 547 µM) | 8 mm | 8 mm | 7.5 mm | 0% | 19.2% | 3.65% | 13.5% | 0% | 8.53% | 19.5% | 2.4% | 0% | 19.7% | 20.7% | 18.2% | Activity [25]: 0%; Activity [26]: 20.7%; Activity [27]: 6.09%; Activity [28]: 7.4%
9 | Cc1cc(-c2ccc(Cl)cc2)n2nc(-n3nc(C)cc3-c3ccc(Cl)cc3)cc2n1 | 50 µg/mL (≈ 115 µM) | 100 µg/mL (≈ 230 µM) | 100 µg/mL (≈ 230 µM) | 13 mm | 25 µg/mL (≈ 57.6 µM) | 13 mm | 9 mm | 10 mm | 36.6% | 2.5% | 9.8% | 0% | 17.7% | 1.63% | 0% | 16.3% | 11.1% | 12.5% | 0% | 0% | Activity [25]: 15.5%; Activity [26]: 0%; Activity [27]: 3.27%; Activity [28]: 0%
